Data on 6 compounds can be found in ChEMBL document CHEMBL4229530, “5-Adamantan thiadiazole-based thiazolidinones as antimicrobial agents. Design, synthesis, molecular docking and evaluation” (2018).

For assay [1], the system named is Trichoderma viride. Nature of the assay: Antifungal activity against Trichoderma viride IAM 5061 after 72 hrs by serial dilution assay. In kind it is functional. As to conditions: IAM 5061, 72 h. Summed up: (§1)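 Modified microdilution: fungal spores washed off malt agar with sterile 0.85% saline plus 0.1% Tween 80, adjusted to about 1.0×10^5 per 100 µL well. Compounds in 5% DMSO (0.001-1.0 mg/ml) in malt broth; 72 h at 28°C on rotary shaker (160 rpm). MIC is lowest concentration without visible growth under binocular microscope. Bifonazole and ketoconazole controls (1-3500 µg/mL); three independent experiments in duplicate.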

The subject of assay [2] is Penicillium verrucosum. The experiment in a line: Antifungal activity against Penicillium cyclopium var verucosum after 72 hrs by serial dilution assay. The assay is classed as functional. Summed up: as §1
Assay [3] concerns Escherichia coli. Nature of the assay: Antibacterial activity against Escherichia coli ATCC 35210 after 24 hrs by INT dye based microdilution assay. The assay is classed as functional. Particulars: ATCC 35210, 24 h. The method, boiled down:
(§2)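 Broth microdilution in tryptic soy broth: overnight bacterial culture adjusted to 1×10^5 CFU/mL, 1.0×10^4 CFU per well; compounds dissolved in 5% DMSO, tested at 0.001-1.0 mg/ml; 24 h at 37°C. Streptomycin and ampicillin as positive controls, 5% DMSO as negative control; duplicate, repeated three times.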
A general note: Broth dilution looks for growth in wells or tubes with falling amounts of substance.

Assay [4] has as its system Penicillium ochrochloron. The experiment in a line: Antifungal activity against Penicillium ochrochloron ATCC 9112 after 72 hrs by serial dilution assay. In kind it is functional. Particulars: ATCC 9112, 72 h. The method, boiled down: as §1
The subject of assay [5] is Listeria monocytogenes. Nature of the assay: Antibacterial activity against Listeria monocytogenes NCTC 7973 after 24 hrs by INT dye based microdilution assay. The assay is classed as functional. As to conditions: NCTC 7973, 24 h. Summed up: as §2
In assay [6] the test system is Aspergillus ochraceus. Nature of the assay: Antifungal activity against Aspergillus ochraceus ATCC 12066 after 72 hrs by serial dilution assay. As to conditions: ATCC 12066, 72 h. The assay is classed as functional. The method, boiled down: as §1
Assay [7] concerns Pseudomonas aeruginosa. Nature of the assay: Antibacterial activity against Pseudomonas aeruginosa ATCC 27853 after 24 hrs by INT dye based microdilution assay. In kind it is functional. Particulars: ATCC 27853, 24 h. The method, boiled down: as §2
In assay [8] the test system is Staphylococcus aureus. Nature of the assay: Antibacterial activity against methicillin-resistant Staphylococcus aureus after 24 hrs by INT dye based microdilution assay. The assay is classed as functional. Summed up:
(§3)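 Broth microdilution in tryptic soy broth. Overnight culture adjusted to 1×10^5 CFU/mL, giving 1.0×10^4 CFU per well. Compounds dissolved in 5% DMSO and tested at 0.001-1.0 mg/ml. Plates incubated 24 h at 37°C. INT (0.2 mg/mL) then added, with 30 min at 37°C. Duplicate, repeated three times.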

Assay [9] deals with Enterobacter cloacae. The experiment in a line: Antibacterial activity against Enterobacter cloacae after 24 hrs by INT dye based microdilution assay. In kind it is functional. The method, boiled down:
as §2

Assay [10] has as its system Aspergillus versicolor. The experiment in a line: Antifungal activity against Aspergillus versicolor ATCC 11730 after 72 hrs by serial dilution assay. The assay is classed as functional. Particulars: ATCC 11730, 72 h. The method, boiled down: as §1
The subject of assay [11] is Pseudomonas aeruginosa. The experiment in a line: Antibacterial activity against drug-resistant Pseudomonas aeruginosa after 24 hrs by INT dye based microdilution assay. In kind it is functional. The method, boiled down: as §3
In assay [12] the test system is Salmonella typhimurium. The experiment in a line: Antibacterial activity against Salmonella typhimurium ATCC 13311 after 24 hrs by INT dye based microdilution assay. The assay is classed as functional, Salmonella enterica subsp. enterica serovar Typhimurium. Particulars: Salmonella enterica, ATCC 13311, 24 h. Summed up:
as §2

In assay [13] the test system is Escherichia coli. Nature of the assay: Antibacterial activity against drug-resistant Escherichia coli after 24 hrs by INT dye based microdilution assay. In kind it is functional. The method, boiled down:
as §3

Assay [14] has as its system Aspergillus fumigatus. Nature of the assay: Antifungal activity against Aspergillus fumigatus isolate 1022 after 72 hrs by serial dilution assay. The assay is classed as functional. As to conditions: isolate 1022, 72 h. The method, boiled down: as §1
Assay [15] deals with Talaromyces funiculosus. The experiment in a line: Antifungal activity against Penicillium funiculosum ATCC 36839 after 72 hrs by serial dilution assay. The assay is classed as functional. As to conditions: ATCC 36839, 72 h. Summed up:
as §1

The test system of assay [16] is Bacillus cereus. The experiment in a line: Antibacterial activity against Bacillus cereus after 24 hrs by INT dye based microdilution assay. The assay is classed as functional. The method, boiled down: as §2
Assay [17] has as its system Micrococcus flavus. Nature of the assay: Antibacterial activity against Micrococcus flavus ATCC 10240 after 24 hrs by INT dye based microdilution assay. The assay is classed as functional. As to conditions: ATCC 10240, 24 h. The method, boiled down: as §2
Assay [18] has as its system Aspergillus niger. Nature of the assay: Antifungal activity against Aspergillus niger ATCC 6275 after 72 hrs by serial dilution assay. The assay is classed as functional. Particulars: ATCC 6275, 72 h. The method, boiled down:
as §1

The test system of assay [19] is Staphylococcus aureus. The experiment in a line: Antibacterial activity against Staphylococcus aureus ATCC 6538 after 24 hrs by INT dye based microdilution assay. In kind it is functional. As to conditions: ATCC 6538, 24 h. The method, boiled down: as §2
The subject of assay [20] is Candida albicans. Nature of the assay: Antifungal activity against Candida albicans after 72 hrs by serial dilution assay. In kind it is functional. The method, boiled down: as §1

SMILES strings stand for the structures. In brackets after ≈: the same amount, converted by molar mass.

On to `Cc1ccc(/C=C2/S/C(=N/c3nnc(C45CC6CC(CC(C6)C4)C5)s3)NC2=O)cc1`, for which the MIC (usually the least concentration at which growth counts as inhibited) in assay [1] was 367 µM (≈ 160 µg/mL); in assay [2] it was 0.183 µM (≈ 0.0801 µg/mL); in [3], 0.115 µM (≈ 0.05 µg/mL); in assay [4], 183 µM (≈ 79.9 µg/mL); in [5], 59.3 µM (≈ 25.9 µg/mL); in assay [6], 183 µM (≈ 79.9 µg/mL). Also, the minimal inhibitory concentration (MIC) came out at 115 µM (≈ 50 µg/mL) in assay [7]; 0.115 µM (≈ 0.0501 µg/mL) in [8]; 115 µM (≈ 50 µg/mL) in assay [9]; 183 µM (≈ 79.9 µg/mL) in assay [10]; 115 µM (≈ 50.1 µg/mL) in assay [11]; 59.3 µM (≈ 25.9 µg/mL) in [12]. The MIC worked out at 0.115 µM (≈ 0.0501 µg/mL) in [13]; 367 µM (≈ 160 µg/mL) in [14]; 183 µM (≈ 79.9 µg/mL) in [15]; 115 µM (≈ 50 µg/mL) in assay [16]; 115 µM (≈ 50 µg/mL) in [17]; 183 µM (≈ 79.9 µg/mL) in assay [18]. The MIC in [19] turned out to be 0.115 µM (≈ 0.05 µg/mL).
On to `O=C1N/C(=N\c2nnc(C34CC5CC(CC(C5)C3)C4)s2)S/C1=C/c1ccc(Cl)cc1`, for which the minimum inhibitory concentration (MIC) in assay [1] is 68 µM (≈ 31.1 µg/mL); in assay [3] it was 0.274 µM (≈ 0.125 µg/mL); in [4], 137 µM (≈ 62.6 µg/mL); in [5], 274 µM (≈ 125 µg/mL); in assay [6] it was 68 µM (≈ 31.1 µg/mL); in assay [20], 274 µM (≈ 125 µg/mL). Further, the minimum inhibitory concentration (MIC) in [7] came to 33 µM (≈ 15.1 µg/mL); in assay [9], 137 µM (≈ 62.6 µg/mL); in assay [10], 68 µM (≈ 31.1 µg/mL); in assay [12] it was 33 µM (≈ 15.1 µg/mL); in [14], 137 µM (≈ 62.6 µg/mL); in [15] it was 137 µM (≈ 62.6 µg/mL). Besides, the minimal inhibitory concentration (MIC) in assay [16] was found to be 137 µM (≈ 62.6 µg/mL); in [17] it was 328 µM (≈ 150 µg/mL); in [18] it was 137 µM (≈ 62.6 µg/mL); in assay [19], 0.137 µM (≈ 0.0626 µg/mL).
Consider `O=C1N/C(=N\c2nnc(C34CC5CC(CC(C5)C3)C4)s2)S/C1=C/c1ccc(O)cc1`, for which the MIC stood at 71 µM (≈ 31.1 µg/mL) in [1]; 0.091 µM (≈ 0.0399 µg/mL) in assay [3]; 142 µM (≈ 62.3 µg/mL) in assay [4]; 284 µM (≈ 125 µg/mL) in assay [5]; 71 µM (≈ 31.1 µg/mL) in assay [6]; 284 µM (≈ 125 µg/mL) in [20]. Moreover, the MIC in [7] stood at 34 µM (≈ 14.9 µg/mL); in assay [9] it was 34 µM (≈ 14.9 µg/mL); in assay [10], 71 µM (≈ 31.1 µg/mL); in [12], 34 µM (≈ 14.9 µg/mL); in assay [14], 142 µM (≈ 62.3 µg/mL); in assay [15] it was 71 µM (≈ 31.1 µg/mL). Further, the minimum inhibitory concentration (MIC) stood at 34 µM (≈ 14.9 µg/mL) in [16], 142 µM (≈ 62.3 µg/mL) in [17], 142 µM (≈ 62.3 µg/mL) in assay [18] and 0.068 µM (≈ 0.0298 µg/mL) in assay [19].
In the case of `COc1ccc(/C=C2/S/C(=N/c3nnc(C45CC6CC(CC(C6)C4)C5)s3)NC2=O)cc1`, the minimal inhibitory concentration (MIC) in [1] amounted to 179 µM (≈ 81 µg/mL); in [2], 0.0998 µM (≈ 0.0452 µg/mL); in [3], 0.0995 µM (≈ 0.045 µg/mL); in assay [4], 99.8 µM (≈ 45.2 µg/mL); in [5], 44.8 µM (≈ 20.3 µg/mL); in assay [6], 99.8 µM (≈ 45.2 µg/mL). For the same compound, the MIC in assay [7] was found to be 99.5 µM (≈ 45 µg/mL); in assay [8], 0.111 µM (≈ 0.0501 µg/mL); in assay [9], 99.5 µM (≈ 45 µg/mL); in assay [10], 99.8 µM (≈ 45.2 µg/mL); in assay [11] it was 111 µM (≈ 50.1 µg/mL); in [12], 44.8 µM (≈ 20.3 µg/mL). Also, the MIC in assay [13] turned out to be 0.0553 µM (≈ 0.025 µg/mL); in assay [14], 99.8 µM (≈ 45.2 µg/mL); in assay [15], 99.8 µM (≈ 45.2 µg/mL); in assay [16] it was 99.5 µM (≈ 45 µg/mL); in assay [17], 99.5 µM (≈ 45 µg/mL); in assay [18], 179 µM (≈ 81 µg/mL). The same compound displayed an MIC in assay [19] of 0.0448 µM (≈ 0.0203 µg/mL).
Take `c1ccc(-c2ccc(C(c3ccccc3)n3ccnc3)cc2)cc1` (stereo not drawn) [BIFONAZOLE]: the MIC in assay [1] is 640 µM (≈ 199 µg/mL); in assay [2], 0.322 µM (≈ 0.0999 µg/mL); in assay [4] it was 480 µM (≈ 149 µg/mL); in [6], 480 µM (≈ 149 µg/mL); in assay [20] it was 322 µM (≈ 99.9 µg/mL); in assay [10], 480 µM (≈ 149 µg/mL). Also, the values for the MIC in assay [14], in [15] and in [18] were 480 µM (≈ 149 µg/mL), 640 µM (≈ 199 µg/mL) and 480 µM (≈ 149 µg/mL), respectively.
As to `CC(=O)N1CCN(c2ccc(OCC3COC(Cn4ccnc4)(c4ccc(Cl)cc4Cl)O3)cc2)CC1` (stereo not drawn) [KETOCONAZOLE], the minimum inhibitory concentration (MIC) in assay [1] was determined as 4750 µM (≈ 2520 µg/mL); in assay [2], 0.376 µM (≈ 0.2 µg/mL); in assay [4] it was 3800 µM (≈ 2020 µg/mL); in assay [6], 380 µM (≈ 202 µg/mL); in [20], 376 µM (≈ 200 µg/mL); in assay [10], 2850 µM (≈ 1510 µg/mL). For the same compound, the MIC in assay [14], in assay [15] and in assay [18] was 380 µM (≈ 202 µg/mL) in each case.
